The source made the active and inactive calls. No cut-off for these calls is given here.
Legend:
K562 [1] = assay: Induction of rhodamine-123 accumulation in human K562 cells preincubated for 1 hr prior rhodamine 123 addition measured after 30 mins by flow cytometry relative to control; assay type: functional, cell-based
In short: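 Cells (1×10⁶) pre-incubated with compound or 0.1% DMSO vehicle at 37 °C for 1 h. Rhodamine 123 then added to 0.5 µM for 30 min. Cell-associated fluorescence read by flow cytometry. Fold change = fluorescence divided by that of DMSO control cells; mean ± S.D. of three independent experiments.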

[2] = Growth inhibition of human K562/A02 cells at 10 uM after 72 hrs by MTS assay; assay type: cell-based; conditions: read-out: GI
In short: (§1)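 K562 and K562/A02 cells given compound alone at 10 µM for 72 h. Survival measured by MTS and expressed as percent of untreated control. Three independent experiments.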

[3] = Growth inhibition of human K562 cells at 10 uM after 72 hrs by MTS assay; assay type: cell-based; conditions: read-out: GI; in short: as §1
K562 [4] = assay: Potentiation of adriamycin-induced cytotoxicity against human K562 cells at 2.5 to 10 uM after 72 hrs by MTS assay; assay type: functional, cell-based
In short: (§2)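 ADR at 3.5 µM (K562/A02) or 0.2 µM (K562), alone or combined with compound at 2.5, 5 or 10 µM, for 72 h. Survival measured by MTS and given as percent growth of untreated control. Mean ± S.D. of three independent experiments; statistics versus ADR alone.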

[5] = target: T1, ATP-dependent translocase ABCB1 (Homo sapiens, UniProt P08183); assay: Inhibition of P-glycoprotein in human K562/A02 cells assessed as potentiation of adriamycin-induced cytotoxicity at 10 uM preincubated for 24 hrs followed by washout before addition of adriamycin measured after 72 hrs by MTS assay (reference value: 33.59 uM); assay type: cell-based; conditions: k562/a02, 72 h
T1 sequence (P08183 whole entry): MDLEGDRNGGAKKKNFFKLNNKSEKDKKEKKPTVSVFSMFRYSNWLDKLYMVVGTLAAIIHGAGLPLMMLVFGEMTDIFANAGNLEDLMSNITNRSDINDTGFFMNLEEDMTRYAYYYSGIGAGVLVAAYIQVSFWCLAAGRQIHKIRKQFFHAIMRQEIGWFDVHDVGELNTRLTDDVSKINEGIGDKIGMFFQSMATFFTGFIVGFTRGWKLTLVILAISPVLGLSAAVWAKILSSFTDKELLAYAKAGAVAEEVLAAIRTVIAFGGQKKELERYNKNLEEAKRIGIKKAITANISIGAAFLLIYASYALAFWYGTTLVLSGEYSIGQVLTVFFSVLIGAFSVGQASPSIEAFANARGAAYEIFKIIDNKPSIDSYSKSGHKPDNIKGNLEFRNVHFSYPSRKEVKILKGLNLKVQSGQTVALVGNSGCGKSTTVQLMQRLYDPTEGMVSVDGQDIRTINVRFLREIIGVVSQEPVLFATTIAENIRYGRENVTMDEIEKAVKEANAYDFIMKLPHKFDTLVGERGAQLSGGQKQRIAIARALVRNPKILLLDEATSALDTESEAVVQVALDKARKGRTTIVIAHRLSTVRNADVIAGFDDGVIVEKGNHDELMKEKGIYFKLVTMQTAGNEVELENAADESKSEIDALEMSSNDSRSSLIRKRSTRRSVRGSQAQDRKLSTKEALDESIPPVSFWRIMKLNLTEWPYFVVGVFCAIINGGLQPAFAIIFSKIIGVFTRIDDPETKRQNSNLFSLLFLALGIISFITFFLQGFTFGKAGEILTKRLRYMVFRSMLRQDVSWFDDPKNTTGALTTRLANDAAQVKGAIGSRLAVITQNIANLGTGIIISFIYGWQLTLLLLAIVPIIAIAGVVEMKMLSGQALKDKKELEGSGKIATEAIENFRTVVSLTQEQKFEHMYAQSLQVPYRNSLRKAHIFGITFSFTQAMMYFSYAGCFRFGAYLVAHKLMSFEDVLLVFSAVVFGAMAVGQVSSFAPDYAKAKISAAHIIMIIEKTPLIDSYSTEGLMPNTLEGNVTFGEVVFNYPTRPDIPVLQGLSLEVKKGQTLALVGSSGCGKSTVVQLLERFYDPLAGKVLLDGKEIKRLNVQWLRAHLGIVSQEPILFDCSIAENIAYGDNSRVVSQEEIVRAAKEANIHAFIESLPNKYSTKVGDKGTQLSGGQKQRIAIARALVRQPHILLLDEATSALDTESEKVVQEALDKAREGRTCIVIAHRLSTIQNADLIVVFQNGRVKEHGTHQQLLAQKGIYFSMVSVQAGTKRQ
In short: (§3)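 K562/A02 cells (1×10⁵/well) cultured overnight, then treated with 10 µM compound for 24 h. Washed three times with PBS and moved to compound-free medium. ADR at various concentrations added 0, 6, 12 or 24 h after removal, then 72 h further incubation. Read by MTS at 490 nm; ADR IC50 derived; mean ± S.E. of triplicates.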

K562 [6] = assay: Cytotoxicity against human K562 cells after 72 hrs by MTS assay; assay type: cell-based; conditions: K562, 72 h
In short: (§4)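 Cells (1×10⁴/well) seeded and grown 24 h, then exposed to a range of compound concentrations for 72 h at 37 °C, 5% CO₂. MTS added for 3 h, absorbance read at 490 nm. IC50 = concentration giving 50% growth decrease, taken from dose–response curves; mean of triplicate experiments. K562/A02 is the adriamycin-induced P-gp-overexpressing subline.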

[7] = Cytotoxicity against human K562/A02 cells overexpress P-gp after 72 hrs by MTS assay; assay type: ADME, cell-based; conditions: K562/A02, 72 h; in short: as §4
[8] = Down regulation of P-gp mRNA level in human K562/A02 cells at 10 uM after 72 hrs by RT-PCR analysis; assay type: functional, cell-based
[9] = Down regulation of P-gp level in human K562/A02 cells at 10 uM after 72 hrs by Western blotting analysis; assay type: functional, cell-based
[10] = target: T1, ATP-dependent translocase ABCB1; assay: Inhibition of P-glycoprotein in human K562/A02 cells assessed as potentiation of adriamycin-induced cytotoxicity at 2.5 to 10 uM after 72 hrs by MTS assay; assay type: cell-based; conditions: k562/a02, 72 h; in short: as §2
P-glycoprotein (P-gp) = assay: Ratio of IC50 for human K562/A02 cells overexpress P-gp to IC50 for human K562 cells; assay type: cell-based; conditions: K562/A02 cells overexpressing P-gp and parental K562 cells, read-out: Ratio IC50
K562/A02 [11] = assay: Growth inhibition of human K562/A02 cells at 3.5 uM after 72 hrs by MTS assay; assay type: functional, cell-based; in short: as §2
K562 [12] = assay: Growth inhibition of human K562 cells at 0.2 uM after 72 hrs by MTS assay; assay type: functional, cell-based; in short: as §2
K562/A02 [13] = assay: Inhibition of Pgp-mediated rhodamine 123 efflux in human K562/A02 cells assessed as intracellular rhodamine 123 accumulation at 3.3 uM preincubated for 30 mins measured after 60 mins by fluorescence microscopy relative to control; assay type: cell-based
In short: (§5)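 Efflux assay: K562/A02 cells incubated 30 min with 0.5 µM rhodamine 123 plus compound (0.33, 3.3 or 10 µM). Cells washed twice with PBS, resuspended in medium and left 60 min at 37 °C to efflux dye. Retained dye viewed by fluorescence microscopy, with flow cytometry in parallel; 0.1% DMSO as vehicle control.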

K562/A02 [14] = assay: Inhibition of Pgp-mediated rhodamine 123 efflux in human K562/A02 cells assessed as intracellular rhodamine 123 accumulation preincubated for 30 mins measured after 60 mins by fluorescence microscopy relative to control; assay type: cell-based; in short: as §5
[15] = Cytotoxicity against human K562/A02 cells assessed as survival rate at 10 uM after 72 hrs by MTS assay; assay type: cell-based; conditions: read-out: Activity; in short: as §1
[16] = target: T1, ATP-dependent translocase ABCB1; assay: Inhibition of P-glycoprotein in human K562/A02 cells assessed as potentiation of adriamycin-induced cytotoxicity by measuring survival rate at 2.5 uM after 72 hrs by MTS assay (reference value: 95%); assay type: cell-based; conditions: k562/a02, 72 h; in short: as §2
[17] = target: T1, ATP-dependent translocase ABCB1; assay: Inhibition of P-glycoprotein in human K562/A02 cells assessed as potentiation of adriamycin-induced cytotoxicity by measuring survival rate at 5 uM after 72 hrs by MTS assay (reference value: 95%); assay type: cell-based; conditions: k562/a02, 72 h; in short: as §2
[18] = target: T1, ATP-dependent translocase ABCB1; assay: Inhibition of P-glycoprotein in human K562/A02 cells assessed as potentiation of adriamycin-induced cytotoxicity by measuring survival rate at 10 uM after 72 hrs by MTS assay (reference value: 95%); assay type: cell-based; conditions: k562/a02, 72 h
[19] = target: T1, ATP-dependent translocase ABCB1; assay: Inhibition of P-glycoprotein in human K562/A02 cells assessed as potentiation of adriamycin-induced cytotoxicity at 10 uM preincubated for 24 hrs followed by washout addition of adriamycin at 6 hrs post washout measured after 72 hrs by MTS assay (reference value: 35.15 uM); assay type: cell-based; conditions: k562/a02, 72 h; in short: as §3
[20] = target: T1, ATP-dependent translocase ABCB1; assay: Inhibition of P-glycoprotein in human K562/A02 cells assessed as potentiation of adriamycin-induced cytotoxicity at 10 uM preincubated for 24 hrs followed by washout addition of adriamycin at 12 hrs post washout measured after 72 hrs by MTS assay (reference value: 54.11 uM); assay type: cell-based; conditions: k562/a02, 72 h; in short: as §3
[21] = target: T1, ATP-dependent translocase ABCB1; assay: Inhibition of P-glycoprotein in human K562/A02 cells assessed as potentiation of adriamycin-induced cytotoxicity at 10 uM preincubated for 24 hrs followed by washout addition of adriamycin at 24 hrs post washout measured after 72 hrs by MTS assay (reference value: 51.67 uM); assay type: cell-based; conditions: k562/a02, 72 h; in short: as §3
[22] = Effect on P-gp ATPase activity assessed as relative light units at 40 uM by P-gp-GloTM assay (reference value: 242328 +/- 1398 RLU)
[23] = Effect on P-gp ATPase activity assessed as relative light units at 200 uM by P-gp-GloTM assay
In short: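 P-gp ATPase measured by luminescence of remaining ATP; RLU inversely related to ATPase activity. Means of three separate experiments; Student's t test against untreated.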

Compound	Activity (K562 [1])	inhibition at 72 h, 10 µM [2] [%]	inhibition at 72 h, 10 µM [3] [%]	IC50 (K562 [6]) [µM]	IC50 [7] [µM]	other results
COc1ccc(CCN(C)CCCC(C#N)(c2ccc(OC)c(OC)c2)C(C)C)cc1OC (stereo not given)	inactive	< 10	< 10			Activity (K562 [4]): inactive; inhibition (INH) [5]: Active
COC(=O)c1cc(OC)c2c(c1-c1c(/C=C/C(=O)c3ccc(OC)cc3OC)cc(OC)c3c1OCO3)OCO2				> 100	> 100	
COC(=O)c1cc(OC)c2c(c1-c1c(/C=C/C(=O)c3cc(OC)ccc3OC)cc(OC)c3c1OCO3)OCO2	inactive	< 10	< 10	> 200	> 200	Activity [8]: inactive; Activity [9]: inactive; inhibition (INH) [10]: Active
COC(=O)c1cc(OC)c2c(c1-c1c(/C=C(\C#N)C(=O)c3ccc(OC)cc3)cc(OC)c3c1OCO3)OCO2				> 100	37.2	
COC(=O)c1cc(OC)c2c(c1-c1c(/C=C/C(=O)c3ccccc3)cc(OC)c3c1OCO3)OCO2				> 100	> 100	
COC(=O)c1cc(OC)c2c(c1-c1c(/C=C/C(=O)c3ccccc3OC)cc(OC)c3c1OCO3)OCO2	inactive	< 10	< 10	> 200	> 200	Activity [8]: inactive; Activity [9]: inactive; inhibition (INH) [10]: Active
COC(=O)c1cc(OC)c2c(c1-c1c(C(=O)OC)cc(OC)c3c1OCO3)OCO2 [BIFENDATE]				> 100	> 100	
COC(=O)c1cc(OC)c2c(c1-c1c(/C=C(\C#N)C(=O)c3ccc(C)cc3)cc(OC)c3c1OCO3)OCO2				61.3	48.4	
COC(=O)c1cc(OC)c2c(c1-c1c(/C=C(\C#N)C(=O)c3cc(OC)c(OC)c(OC)c3)cc(OC)c3c1OCO3)OCO2				60.3	38.9	
COC(=O)c1cc(OC)c2c(c1-c1c(/C=C/C(=O)c3ccc(O)cc3)cc(OC)c3c1OCO3)OCO2				> 100	> 100	
COc1cccc2c1C(=O)c1c(O)c3c(c(O)c1C2=O)C[C@@](O)(C(=O)CO)C[C@@H]3O[C@H]1C[C@H](N)[C@H](O)[C@H](C)O1 [DOXORUBICIN]				0.43	46.7	selectivity ratio (P-glycoprotein (P-gp)): 108; growth inhibition (GI) (K562/A02 [11]): inactive; growth inhibition (GI) (K562 [12]): inactive
COC(=O)c1cc(OC)c2c(c1-c1c(/C=C/C(=O)c3ccc([N+](=O)[O-])cc3)cc(OC)c3c1OCO3)OCO2				73.4	> 100	
COC(=O)c1cc(OC)c2c(c1-c1c(/C=C/C(=O)c3cc(C)ccc3C)cc(OC)c3c1OCO3)OCO2	inactive	< 10	< 10	> 200	> 200	inhibition (K562/A02 [13]): Active; inhibition (K562/A02 [14]): Dose-dependent effect; viability at 72 h, 10 µM [15]: 95%; Activity [16]: 46%; Activity [17]: 20%; Activity [18]: 5%; Activity (K562 [4]): inactive; inhibition (INH) [5]: Active; inhibition (INH) [19]: Active; inhibition (INH) [20]: Active; inhibition (INH) [21]: Active; Activity [8]: inactive; Activity [9]: inactive; RLU [22]: 271000; inhibition (INH) [10]: Active
COC(=O)c1cc(OC)c2c(c1-c1c(/C=C/C(=O)c3ccc(OC)cc3)cc(OC)c3c1OCO3)OCO2				> 100	> 100	
COC(=O)c1cc(OC)c2c(c1-c1c(/C=C/C(=O)c3cc(OC)c(OC)c(OC)c3)cc(OC)c3c1OCO3)OCO2	inactive	< 10	< 10	172	> 200	
SODIUM ORTHOVANAD						RLU [23]: 282000
